Drawing on ChEMBL document CHEMBL3045637, “Highly variable insect control efficacy of Tephrosia vogelii chemotypes” (2012), this text covers inhibition, LC50 and Ratio for six compounds.

Values after ≈ are worked out from the molar mass of the structure shown. Active and inactive are the calls of the source. No cut-off for these calls is given here.

Experiment [1] relates to Callosobruchus maculatus. The experiment is described as follows: Inhibition of F1 generation emergence in adult Callosobruchus maculatus grown on compound pre-treated cowpea seeds assessed as reduction in adult emergence at 10 to 500 ppm measured over 2 weeks from start of F1 emergence. In kind it is functional, organism-based. Put shortly:
(§1)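 Compounds in acetone at 500, 100 and 10 ppm were coated onto cowpea seed by rotary evaporation (5 mL per 25 g) and air-dried 1 h. 5 g of treated seed went in a vial with 5 mated females, 2–3 days old, 5 replicates per treatment. Females were removed at 72 h and eggs counted. F1 emergence was counted from day 25 over two weeks. Means compared by ANOVA with SNK or LSD.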

Experiment [2] deals with Callosobruchus maculatus. The experiment is described as follows: Inhibition of oviposition in adult Callosobruchus maculatus grown on compound pre-treated cowpea seeds assessed as reduction in number of eggs at 10 to 500 ppm measured after 72 hr. In kind it is functional, organism-based. An outline of the steps: as §1
The test system of experiment [3] is Callosobruchus maculatus. The experiment is described as follows: Insecticidal activity against adult Callosobruchus maculatus assessed reduction mean survival fraction measured 72 hr post dose (reference value: 4.4 +/- 0.31 mean survival fraction). The class given is functional.
The subject of experiment [4] is Callosobruchus maculatus. As to the kind of experiment: Insecticidal activity against adult Callosobruchus maculatus assessed mean survival fraction ratio at 10 ppm measured 72 hr post dose (reference value: 4.4 +/- 0.31 mean survival fraction). The class given is functional.
The test system of experiment [5] is Callosobruchus maculatus. As to the kind of experiment: Insecticidal activity against adult Callosobruchus maculatus assessed mean survival fraction ratio at 100 ppm measured 72 hr post dose (reference value: 4.4 +/- 0.31 mean survival fraction). The class given is functional.
Experiment [6] relates to Callosobruchus maculatus. As to the kind of experiment: Insecticidal activity against adult Callosobruchus maculatus assessed mean survival fraction ratio at 500 ppm measured 72 hr post dose (reference value: 4.4 +/- 0.31 mean survival fraction). The class given is functional.

A word on the LC50: it is the concentration that kills 50% of the test population. With `COc1cc2c(cc1OC)[C@@H]1C(=O)c3ccc4c(c3O[C@@H]1CO2)C=CC(C)(C)O4` [DEGUELIN], the inhibition result in experiment [1] and in experiment [2] was “Active” each time. Moreover, the median lethal concentration (LC50) in experiment [3] is under 10 µg/mL. Further, the figures for the Ratio in experiment [4], in experiment [5] and in experiment [6] were 2.6, 1.4 and 0.9, respectively.
For `COc1cc2c(c3c1C(=O)C[C@@H](c1ccccc1)O3)C=CC(C)(C)O2` [OBOVATIN 5-METHYL ETHER], the Ratio is 3.8 in experiment [4], 4.2 in experiment [5] and 4.2 in experiment [6].
On to `C=C(C)[C@H]1Cc2c(ccc3c2O[C@@H]2COc4cc(OC)c(OC)cc4[C@@H]2C3=O)O1` [ROTENONE], for which the inhibition result in experiment [1] and in experiment [2] was “Active” throughout. Also, the LC50 in experiment [3] is under 10 µg/mL. Besides, the Ratio in experiment [4] came to 1; in experiment [5] it was 0.7; in experiment [6] it was 0.4.
In the case of `COc1cc2c(cc1OC)[C@]1(O)C(=O)c3ccc4c(c3O[C@@H]1CO2)C1C(O4)C1(C)C` (some centres undefined) [SARCOLOBINE], the LC50 in experiment [3] was under 10 µg/mL. Further, the Ratio stood at 2 in experiment [4], 1.4 in experiment [5] and 0.6 in experiment [6].
For `COc1cc2c(cc1OC)[C@]1(O)C(=O)c3ccc4c(c3O[C@@H]1CO2)C=CC(C)(C)O4` [TEPHROSIN], the inhibition result in experiment [1] and in experiment [2] was “Active” throughout. In experiment [3], this compound yielded an LC50 of 200 µg/mL (≈ 487 µM). Also, the Ratio in experiment [4] was 2.9; in experiment [5], 2.3; in experiment [6], 1.8.
For the compound `COc1cc2c(cc1OC)[C@@H]1C(=O)c3c(O)cc4c(c3O[C@@H]1CO2)C=CC(C)(C)O4` [TOXICAROL], in experiment [3], the LC50 was under 10 µg/mL. For the same compound, the Ratio in experiment [4], in experiment [5] and in experiment [6] was 2.2 throughout.
